According to ChEMBL document CHEMBL1122654, “Phosphorus analogues of gamma-aminobutyric acid, a new class of anticonvulsants” (J Med Chem, 1984):
The source made the active and inactive calls.

Experiments:
Mus musculus [1] = assay: In vivo neurotoxicity at 600 mg/kg, number of animals exhibiting neurotoxicity in the rotarod test / number of animals tested at 0.5 hr; type: toxicity, organism-based; set-up: dose 600 mg/kg
[2] = biological target: GABA-A receptor; anion channel (Rattus norvegicus) (UniProt O09028+P15431+P18506+P18508+P19969+P20236+P23574+P23576+P28471+P28473+P30191+P62813+P63079+P63138+Q91ZM7+Q9ES14); assay: Displacement of [3H]-GABA from Gamma-aminobutyric acid A receptor binding sites in brain homogenates (relative to 1 mM GABA) at 100 uM; type: tissue-based
How it was run: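 Male Sprague-Dawley rat brain, frozen, homogenized in 50 mM Tris-citrate (pH 7.1 at 4 °C). Membranes treated with 0.05% Triton X-100 for 30 min at 37 °C and resuspended at 0.5–1.0 mg/mL protein. Incubated with 8 nM [3H]GABA for 5 min at 4 °C, stopped by centrifugation, and counted by scintillation. Test concentration 100 µM. Expressed as percent of the inhibition given by 1 mM GABA. Mean of two experiments, each in triplicate.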

Mus musculus [3] = assay: In vivo anticonvulsant activity against electric shock induced seizures(MES) in mice 0.5 hr after ip administration; inactive at 600 mg/kg; type: functional, organism-based; set-up: dose 600 mg/kg
Mus musculus [4] = assay: In vivo anticonvulsant activity against pentylene tetrazole seizure threshold(SMC) in mice 0.5 hr after sc administration; inactive at 600 mg/kg; type: functional, organism-based; set-up: dose 600 mg/kg
Mus musculus [5] = assay: In vivo neurotoxicity at 600 mg/kg, number of animals exhibiting neurotoxicity in the rotarod test / number of animals tested 4 hr; type: toxicity, organism-based; set-up: dose 600 mg/kg
Mus musculus [6] = assay: In vivo anticonvulsant activity against pentylene tetrazole seizure threshold(SMC) in mice 4 hr after sc administration; inactive at 600 mg/kg; type: functional, organism-based; set-up: dose 600 mg/kg
Mus musculus [7] = assay: In vivo anticonvulsant activity against electric shock induced seizures(MES) in mice 4 hr after ip administration; inactive at 600 mg/kg; type: functional, organism-based; set-up: dose 600 mg/kg
Mus musculus [8] = assay: In vivo anticonvulsant activity against electric shock induced seizures(MES) in mice; 104-131; type: functional
[9] = Partition coefficient (logP); type: physicochemical; conditions: octanol/water
Mus musculus [10] = assay: In vivo anticonvulsant activity against pentylene tetrazole seizure threshold(SMC) in mice 4 hr after sc administration; indicates inactive at 600 mg/kg; type: functional, organism-based; set-up: dose 600 mg/kg
Mus musculus [11] = assay: In vivo anticonvulsant activity against electric shock induced seizures(MES) in mice 0.5 hr after ip administration; indicates inactive at 600 mg/kg; type: functional, organism-based; set-up: dose 600 mg/kg
Mus musculus [12] = assay: In vivo anticonvulsant activity against pentylenetetrazole seizure threshold(SMC) in mice 0.5 hr after sc administration; indicates inactive at 600 mg/kg; type: functional, organism-based; set-up: dose 600 mg/kg
Mus musculus [13] = assay: In vivo neurotoxicity at 600 mg/kg, number of animals exhibiting neurotoxicity in the rotarod test / number of animals tested at 4 hr; 0/2; type: toxicity, organism-based; set-up: dose 600 mg/kg
Mus musculus [14] = assay: In vivo anticonvulsant activity against electric shock induced seizures(MES) in mice 4 hr after ip administration; indicates inactive at 600 mg/kg; type: functional, organism-based; set-up: dose 600 mg/kg
Mus musculus [15] = assay: In vivo neurotoxicity at 600 mg/kg, number of animals exhibiting neurotoxicity in the rotarod test / number of animals tested at 0.5 hr; 0/4; type: toxicity, organism-based; set-up: dose 600 mg/kg
[16] = biological target: GABA B receptor (Rattus norvegicus) (UniProt Q9Z0U4+O88871); assay: Displacement of [3H]GABA from GABA-B binding sites in brain homogenates (relative to 100 uM baclofen) at 100 uM; type: tissue-based
How it was run: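 Rat brain membrane binding (male Sprague-Dawley) using 10 nM [3H]GABA, with 100 µM isoguvacine present to block GABA-A sites. Test concentration 100 µM. Percent inhibition expressed relative to 100 µM baclofen. Mean of two separate experiments, each in triplicate.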

Mus musculus [17] = assay: In vivo anticonvulsant activity against electric shock induced seizures(MES) in mice 4 hr after ip administration; + indicates activity at 600 mg/kg; type: functional, organism-based; set-up: dose 600 mg/kg
Mus musculus [18] = assay: In vivo anticonvulsant activity against pentylene tetrazole seizure threshold(SMC) in mice 4 hr after sc administration; - indicates inactive at 600 mg/kg; type: functional, organism-based; set-up: dose 600 mg/kg
Mus musculus [19] = assay: In vivo neurotoxicity at 600 mg/kg, number of animals exhibiting neurotoxicity in the rotarod test / number of animals tested 4 hr; 0/2; type: toxicity, organism-based; set-up: dose 600 mg/kg
Mus musculus [20] = assay: In vivo anticonvulsant activity against electric shock induced seizures(MES) in mice 0.5 hr after ip administration; + indicates activity at 600 mg/kg.; type: functional, organism-based; set-up: dose 600 mg/kg
Mus musculus [21] = assay: In vivo anticonvulsant activity against pentylene tetrazole seizure threshold(SMC) in mice 0.5 hr after sc administration; +++ indicates activity at 100 mg/kg; type: functional, organism-based; set-up: dose 100 mg/kg
Mus musculus [22] = assay: In vivo anticonvulsant activity against pentylene tetrazole seizure threshold(SMC) in mice 0.5 hr after sc administration; + indicates activity at 600 mg/kg.; type: functional, organism-based; set-up: dose 600 mg/kg
Mus musculus [23] = assay: In vivo neurotoxicity at 600mg/kg, number of animals exhibiting neurotoxicity in the rotarod test / number of animals tested 0.5 hr; 4/4; type: toxicity, organism-based
Mus musculus [24] = assay: In vivo anticonvulsant activity against pentylene tetrazole seizure threshold(SMC) in mice 4 hr after sc administration; + indicates activity at 600 mg/kg.; type: functional, organism-based; set-up: dose 600 mg/kg
Mus musculus [25] = assay: In vivo neurotoxicity at 600 mg/kg, number of animals exhibiting neurotoxicity in the rotarod test / number of animals tested 4 hr; 1/2; type: toxicity, organism-based; set-up: dose 600 mg/kg
Mus musculus [26] = assay: In vivo anticonvulsant activity against electric shock induced seizures(MES) in mice 4 hr after ip administration; + indicates activity at 600 mg/kg.; type: functional, organism-based; set-up: dose 600 mg/kg
Mus musculus [27] = assay: In vivo anticonvulsant activity against electric shock induced seizures(MES) in mice 0.5 hr after ip administration; ++ indicates activity at 300 mg/kg.; type: functional, organism-based; set-up: dose 300 mg/kg
Mus musculus [28] = assay: In vivo anticonvulsant activity against electric shock induced seizures(MES) in mice 0.5 hr after ip administration; active at 600 mg/kg; type: functional, organism-based; set-up: dose 600 mg/kg

In the case of `CC(=O)Nc1ccccc1OP(=O)(Oc1ccccc1NC(C)=O)c1ccccc1`, the Toxicity (Mus musculus [1]) is reported as “Not Active”, the inhibition [2] is reported as 46% and the Anticonvulsant activity (Mus musculus [3]) is reported as “inactive”. For the same compound, the Anticonvulsant activity (Mus musculus [4]) was “inactive”, the Toxicity (Mus musculus [5]) was “Not Active” and the Anticonvulsant activity (Mus musculus [6]) was “inactive”. For the same compound, the Anticonvulsant activity (Mus musculus [7]) was “inactive”.
In the case of `CN1C(=O)CC(c2ccccc2)C1=O` (centres undefined) [PHENSUXIMIDE], the ED50 (Mus musculus [8]) is reported as 112 mg/kg.
`CCc1cc(OP(=O)(OC)OC)ccc1[N+](=O)[O-]` gave a logP [9] of 2.19.
In the case of `CCOP(=S)(OCC)Oc1ccc([N+](=O)[O-])cc1` [PARATHION], the logP [9] is reported as 2.98.
Compound `CCc1cc(OP(=S)(OC)OC)ccc1[N+](=O)[O-]` has a logP [9] of 3.84.
`CCOP(=O)(OCC)Oc1ccc(SC)c(Cl)c1` gave a logP [9] of 3.21.
With `NCCOP(=O)(O)c1ccccc1` the Anticonvulsant activity (Mus musculus [10]) was “inactive”, the inhibition [2] was 15% and the Anticonvulsant activity (Mus musculus [11]) was “inactive”. For the same compound, the Anticonvulsant activity (Mus musculus [12]) was “inactive”, the Toxicity (Mus musculus [13]) was 0 and the Anticonvulsant activity (Mus musculus [14]) was “inactive”. The Toxicity (Mus musculus [15]) was 0 and the inhibition [16] was 16%.
For `CCOP(=O)(OCC)Oc1ccccc1` [PHOSPHORIC ACID DIETHYL ESTER PHENYL ESTER], the logP [9] was 1.64.
Work on `COP(=S)(OC)Oc1cc(C)c([N+](=O)[O-])c(C)c1` yielded a logP [9] of 3.89.
`COP(=O)(OC)Oc1ccc([N+](=O)[O-])c(C)c1` [FENITROXON] showed a logP [9] of 1.69.
In the case of `COP(=S)(OC)Oc1ccc([N+](=O)[O-])cc1` [METHYL PARATHIONE], the logP [9] is reported as 2.51.
Compound `COP(=S)(OC)Oc1ccc([N+](=O)[O-])c(C)c1` [FENITROTHION] has a logP [9] of 3.3.
With `CCOP(=O)(OCC)Oc1ccc(SC)cc1Cl` the logP [9] was 3.05.
With `CC(=O)Nc1ccccc1OP(=O)(Oc1ccccc1)Oc1ccccc1` the Toxicity (Mus musculus [1]) was “Not Active”, the inhibition [2] was 54% and the Anticonvulsant activity (Mus musculus [3]) was “inactive”. For the same compound, the Anticonvulsant activity (Mus musculus [4]) was “inactive”, the Toxicity (Mus musculus [5]) was “Not Active” and the inhibition [16] was 36%. The Anticonvulsant activity (Mus musculus [6]) was “inactive” and the Anticonvulsant activity (Mus musculus [7]) was “inactive”.
For `NCCOP(=O)(O)Oc1ccccc1`, the inhibition [2] was 13%, the Anticonvulsant activity (Mus musculus [3]) was “inactive” and the “Anticonvulsant activityAnticonvulsant activity” value (Mus musculus [4]) was “inactive”. The inhibition [16] was 40%, the Anticonvulsant activity (Mus musculus [6]) was “inactive” and the Anticonvulsant activity (Mus musculus [7]) was “inactive”.
Compound `COP(=O)(OC)Oc1ccc([N+](=O)[O-])cc1` [DIMETHYL 4-NITROPHENYL PHOSPHATE] has a logP [9] of 1.27.
In the case of `COP(=O)(OC)Oc1ccc([N+](=O)[O-])c(C(C)C)c1`, the logP [9] is reported as 2.57.
`CCOP(=S)(OCC)Oc1ccccc1` showed a logP [9] of 3.46.
For `COP(=O)(OC)c1cccc(N)c1`, the Anticonvulsant activity (Mus musculus [17]) was “Active”, the Anticonvulsant activity (Mus musculus [18]) was “inactive” and the inhibition [2] was 13%. The Toxicity (Mus musculus [19]) was 0, the Toxicity (Mus musculus [15]) was 0 and the Anticonvulsant activity (Mus musculus [20]) was “Active”. The inhibition [16] was 13% and the Anticonvulsant activity (Mus musculus [21]) was “Active”.
For `CCOP(=O)(OCC)c1cccc(N)c1`, the Anticonvulsant activity (Mus musculus [22]) was “activity at 300 mg/kg”, the Toxicity (Mus musculus [23]) was 4 and the Anticonvulsant activity (Mus musculus [24]) was “activity at 300 mg/kg”. The Toxicity (Mus musculus [25]) was 1, the Anticonvulsant activity (Mus musculus [26]) was “activity at 300 mg/kg” and the Anticonvulsant activity (Mus musculus [27]) was “activity at 300 mg/kg”.
In the case of `CC(C)(C)CC(C)(C)NP(=O)(Oc1ccccc1)Oc1ccccc1`, the inhibition [16] is reported as 65% and the Anticonvulsant activity (Mus musculus [28]) is reported as “active at 600 mg/kg”.
